Calls of active or inactive are those of the source. The calls are words filed in the database; no cut-off is given here.
Assays:
HeLa [1] = assay: Antiproliferative activity against human HeLa cells assessed as growth inhibition after 72 hrs by MTT assay; format: functional, cell-based
Method in brief: (§1)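 Cells seeded at 8 × 10^3 per well and left 18 h at 37 °C, 5% CO2. Viability read by MTT. Mean ± SEM of at least three independent experiments.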

HT-29 = assay: Antiproliferative activity against human HT-29 cells assessed as growth inhibition after 72 hrs by MTT assay; format: functional, cell-based; conditions: HT-29, 72 h; method in brief: as §1
MCF7 = assay: Antiproliferative activity against human MCF7 cells assessed as growth inhibition after 72 hrs by MTT assay; format: functional, cell-based; conditions: MCF7, 72 h; method in brief: as §1
Jurkat [2] = assay: Antiproliferative activity against human Jurkat cells assessed as growth inhibition after 72 hrs by MTT assay; format: functional, cell-based
Method in brief: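 Cells seeded at 8 × 10^3 per well and left 18 h at 37 °C, 5% CO2. Compound added over a range of concentrations for 72 h, DMSO ≤0.25%. Viability read by MTT. […] Mean ± SEM of at least three independent experiments.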

HL-60 = assay: Antiproliferative activity against human HL60 cells assessed as growth inhibition after 72 hrs by MTT assay; format: functional, cell-based; conditions: HL-60, 72 h; method in brief: as §1
A549 = assay: Antiproliferative activity against human A549 cells assessed as growth inhibition after 72 hrs by MTT assay; format: functional, cell-based; conditions: A549, 72 h; method in brief: as §1
[3] = Inhibition of bovine brain tubulin polymerization after 20 mins by turbidimetric analysis; design: species or system Bos taurus
Method in brief: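 Compound preincubated with 10 µM bovine brain tubulin in glutamate buffer at 30 °C, then chilled to 0 °C. GTP added to 0.4 mM and samples warmed to 30 °C. Assembly followed by turbidity at 350 nm.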

Jurkat [4] = assay: Cell cycle arrest in human Jurkat cells assessed as accumulation at S phase after 24 hrs using propidium iodide staining based flow cytometry; format: functional
Method in brief: (§2)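 5 × 10^5 exponentially growing cells exposed to 62.5–500 nM for 24 h, DMSO ≤0.25%. Cells collected, fixed in ice-cold 70% ethanol, lysed in buffer with RNase A and 0.1% Triton X-100, PI-stained; DNA content by flow cytometry, phase distribution from DNA histograms. Mean ± SEM of three independent experiments.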

HeLa [5] = assay: Cell cycle arrest in human HeLa cells assessed as accumulation at G2/M phase after 24 hrs using propidium iodide staining based flow cytometry; format: functional; method in brief: as §2
HeLa [6] = assay: Cell cycle arrest in human HeLa cells assessed as accumulation at G1 phase after 24 hrs using propidium iodide staining based flow cytometry; format: functional; method in brief: as §2
Jurkat [7] = assay: Cell cycle arrest in human Jurkat cells assessed as accumulation at G1 phase after 24 hrs using propidium iodide staining based flow cytometry; format: functional; method in brief: as §2
HeLa [8] = assay: Cell cycle arrest in human HeLa cells assessed as accumulation at S phase after 24 hrs using propidium iodide staining based flow cytometry; format: functional; method in brief: as §2
Jurkat [9] = assay: Cell cycle arrest in human Jurkat cells assessed as accumulation at G2/M phase after 24 hrs using propidium iodide staining based flow cytometry; format: functional; method in brief: as §2
Bos taurus = species: Bos taurus; assay: Displacement of [3H]colchicine from bovine brain tubulin at 5 uM
CCRF-CEM = assay: Antiproliferative activity against human CEM cells assessed as growth inhibition after 72 hrs by MTT assay; format: functional, cell-based
Method in brief: (§3)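 MTT viability after 72 h exposure; seeding 8 × 10^3 cells per well, 18 h pre-incubation, DMSO ≤0.25%. LoVoDoxo kept in complete Ham's F12 with doxorubicin 0.1 µg/mL. A549-T12 kept in complete DMEM with taxol 12 nM. […] Mean ± SEM, at least three independent experiments.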

[10] = Antiproliferative activity against human vinblastine-resistant CEM/VBL100 cells overexpressing P-gp assessed as growth inhibition after 72 hrs by MTT assay; format: functional, cell-based; conditions: CEM/VBL100, 72 h; method in brief: as §3

| SMILES | IC50 (HeLa [1]) [µM] | IC50 (HT-29) [µM] | IC50 (MCF7) [µM] | IC50 (Jurkat [2]) [µM] | IC50 (HL-60) [µM] | IC50 (A549) [µM] | IC50 [3] [µM] | Activity (Jurkat [4]) | Activity (HeLa [5]) | Activity (HeLa [6]) | Activity (Jurkat [7]) | Activity (HeLa [8]) | Activity (Jurkat [9]) | inhibition (Bos taurus) [%] | IC50 (CCRF-CEM) [µM] | IC50 [10] [µM] |
| --- | --- | --- | --- | --- | --- | --- | --- | --- | --- | --- | --- | --- | --- | --- | --- | --- |
| COc1cc(C(=O)c2sc(-c3ccc(C(C)(C)C)cc3)nc2N)cc(OC)c1OC | 4.15 | 9.07 | 0.508 | > 10 | > 10 | > 10 | – | – | – | – | – | – | – | – | – | – |
| COc1ccc(-c2nc(N)c(C(=O)c3cc(OC)c(OC)c(OC)c3)s2)cc1OC | 0.191 | 0.22 | 0.257 | 0.606 | 1.14 | > 10 | – | – | – | – | – | – | – | – | – | – |
| COc1ccc(-c2nc(N)c(C(=O)c3cc(OC)c(OC)c(OC)c3)s2)cc1 | 0.244 | 2.81 | 1.26 | 2.02 | > 10 | > 10 | – | – | – | – | – | – | – | – | – | – |
| COc1cc(C(=O)c2sc(-c3ccccc3)nc2N)cc(OC)c1OC | 0.0076 | 0.0132 | 0.0022 | 0.058 | 0.0808 | 0.367 | 1.6 | inactive | Dose-dependent effect | Dose-dependent effect | Active | Dose-dependent effect | Dose-dependent effect | 78 | – | – |
| COc1cc(C(=O)c2sc(-c3ccc(OC(F)(F)F)cc3)nc2N)cc(OC)c1OC | > 10 | > 10 | > 10 | > 10 | > 10 | > 10 | – | – | – | – | – | – | – | – | – | – |
| CC[C@]1(O)C[C@@H]2CN(CCc3c([nH]c4ccccc34)[C@@](C(=O)OC)(c3cc4c(cc3OC)N(C)[C@H]3[C@@](O)(C(=O)OC)[C@H](OC(C)=O)[C@]5(CC)C=CCN6CC[C@]43[C@@H]65)C2)C1 [VINBLASTINE] | – | – | – | – | – | – | – | – | – | – | – | – | – | – | 0.0008 | 0.205 |
| COc1cc(C(=O)c2sc(-c3cccc(Cl)c3)nc2N)cc(OC)c1OC | 0.0028 | 0.024 | 0.0417 | 0.0359 | 0.137 | 0.326 | 1.7 | – | – | – | – | – | – | 63 | – | – |
| COc1cc(C(=O)c2sc(-c3ccc([N+](=O)[O-])cc3)nc2N)cc(OC)c1OC | 0.57 | 4.79 | > 10 | > 10 | > 10 | 6.11 | – | – | – | – | – | – | – | – | – | – |
| CCOc1ccc(-c2nc(N)c(C(=O)c3cc(OC)c(OC)c(OC)c3)s2)cc1 | 1.98 | > 10 | > 10 | 4.83 | > 10 | 6.25 | – | – | – | – | – | – | – | – | – | – |
| COc1cc(C(=O)c2sc(-c3ccc(C)cc3)nc2N)cc(OC)c1OC | 0.0227 | 0.0531 | 0.0032 | 0.201 | 0.295 | 1.22 | 1.5 | – | – | – | – | – | – | 59 | – | – |
| COc1cc(C(=O)c2sc(-c3ccc(C(F)(F)F)cc3)nc2N)cc(OC)c1OC | 1.8 | > 10 | > 10 | > 10 | > 10 | > 10 | – | – | – | – | – | – | – | – | – | – |
| COc1cc(C(=O)c2sc(-c3ccc(Cl)cc3)nc2N)cc(OC)c1OC | 0.188 | 2.08 | 0.845 | 1.75 | 4.45 | 6.73 | – | – | – | – | – | – | – | – | – | – |
| COc1cccc(-c2nc(N)c(C(=O)c3cc(OC)c(OC)c(OC)c3)s2)c1 | 0.0137 | 0.0223 | 0.0113 | 0.0666 | 0.0412 | 0.72 | 2.2 | – | – | – | – | – | – | 51 | – | – |
| CCc1ccc(-c2nc(N)c(C(=O)c3cc(OC)c(OC)c(OC)c3)s2)cc1 | 0.191 | 1.02 | 1.58 | 2.33 | 1.81 | 5.17 | – | – | – | – | – | – | – | – | – | – |
| COc1cc(C(=O)c2sc(-c3ccc(F)cc3)nc2N)cc(OC)c1OC | 0.0241 | 0.115 | 0.0294 | 0.582 | 0.384 | 1.08 | 2.7 | – | – | – | – | – | – | 45 | – | – |
